The values below come from ChEMBL document CHEMBL1123548 (J Med Chem, 1986).

Assay [1] concerns the target Adenosine receptor A2a (Cavia porcellus, UniProt P46616). Put plainly: Compound was evaluated for its ability to antagonise cyclic [3H]AMP accumulation in [3H]adenine-labeled guinea pig cerebral cortical slices. It counts as functional.
Assay [2] has as its target T1, Adenosine receptor A1 (Rattus norvegicus, UniProt P25099).
T1 sequence (P25099 whole entry): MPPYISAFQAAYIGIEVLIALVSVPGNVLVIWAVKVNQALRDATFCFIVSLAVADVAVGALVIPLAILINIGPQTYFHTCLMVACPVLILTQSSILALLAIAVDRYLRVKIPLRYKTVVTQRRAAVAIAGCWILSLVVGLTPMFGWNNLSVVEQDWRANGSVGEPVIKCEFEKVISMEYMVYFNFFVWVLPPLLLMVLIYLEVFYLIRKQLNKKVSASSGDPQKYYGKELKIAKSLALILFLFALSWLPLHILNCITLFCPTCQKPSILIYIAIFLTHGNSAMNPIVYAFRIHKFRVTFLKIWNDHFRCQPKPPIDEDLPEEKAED
Put plainly: Ability to inhibit binding of 1 nM [3H]cyclohexyladenosine to adenosine A1 receptor in rat cerebral cortical membranes. Format: cell membranes, Membrane. The procedure, abridged:
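Displacement of 1 nM N6-[3H]cyclohexyladenosine from A1 sites in rat cerebral cortical membranes by a range of xanthine concentrations. Each point was run in triplicate in at least two separate experiments. IC50 was determined and converted to Ki. Values are mean ± SEM of two to five determinations.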

Assay [3] is filed under the species Cavia porcellus. Put plainly: Selectivity was expressed as the ratio is Ki of adenosine A1 receptor to that of adenosine A2 receptor.
Assay [4] addresses Adenosine receptor A1 (Rattus norvegicus) (UniProt P25099). Kind of assay: Inactive Selectivity was expressed as the ratio is Ki of A1-[…].

Sequence of Adenosine receptor A2a (P46616 whole entry): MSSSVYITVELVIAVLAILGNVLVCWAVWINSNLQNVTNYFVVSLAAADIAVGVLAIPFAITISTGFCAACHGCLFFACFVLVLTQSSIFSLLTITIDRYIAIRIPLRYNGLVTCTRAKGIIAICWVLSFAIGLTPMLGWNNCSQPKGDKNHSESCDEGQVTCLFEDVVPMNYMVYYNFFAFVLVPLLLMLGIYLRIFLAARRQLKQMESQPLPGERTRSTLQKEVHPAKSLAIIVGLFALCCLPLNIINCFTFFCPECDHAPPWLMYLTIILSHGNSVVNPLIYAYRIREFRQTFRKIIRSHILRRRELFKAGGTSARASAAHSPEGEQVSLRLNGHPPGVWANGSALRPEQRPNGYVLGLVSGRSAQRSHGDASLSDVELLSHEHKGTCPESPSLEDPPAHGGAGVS

The Ki is the dissociation constant of the complex between target and ligand, obtained from inhibition or displacement. A low value points to tighter binding. Take `CCCn1c(=O)c2c(ncn2C)n(C)c1=O`: the values for the Ki in assay [1] and in assay [2] were 5 µM and 38 µM, respectively. For the same molecule, the Selectivity ratio in assay [3] stood at 9.5.

As for `O=c1c2[nH]cnc2n(Cc2ccccc2)c(=O)n1Cc1ccccc1`, the results for the inhibition constant (Ki) in assay [1] and in assay [2] were 14 µM and 2 µM, respectively. Besides, the Selectivity ratio in assay [3] was 0.14.

With `C=CCn1c(=O)c2c(ncn2C)n(C)c1=O`, the Ki in assay [1] stood at 6.5 µM; in assay [2] it was 47 µM. The Selectivity ratio in assay [3] was determined as 7.2.

For the molecule `C=CCn1c(=O)c2c(ncn2C)n(CC=C)c1=O`, the Ki came to 4 µM in assay [1] and 18 µM in assay [2]. In assay [3], the Selectivity ratio amounted to 4.5.

On to `Cn1c(=O)c2nc[nH]c2n(CCO)c1=O`, for which the inhibitory constant (Ki) worked out at 80 µM in assay [1] and 60 µM in assay [2]. For the same molecule, in assay [3], the Selectivity ratio worked out at 0.8.

For `CCCn1c(=O)n(C)c(=O)c2c1ncn2C`, the inhibition constant (Ki) in assay [1] came out at 9 µM; in assay [2], 24 µM. Further, the Selectivity ratio in assay [3] was 2.7.

For `CCCn1c(=O)c2c(ncn2Cc2ccccc2)n(CCC)c1=O`, the Ki in assay [1] was found to be 1.5 µM; in assay [2], 1 µM. Moreover, the Selectivity ratio in assay [3] was determined as 0.7.

With `Cn1c(=O)c2c(ncn2CCCl)n(C)c1=O` [7-CHLOROETHYLTHEOPHYLLINE], the Ki in assay [1] amounted to 4.5 µM; in assay [2], 8 µM. The Selectivity ratio in assay [3] was 1.8.

Turning to `Cn1c(=O)n(CCO)c(=O)c2[nH]cnc21`, the inhibition constant Ki in assay [1] was determined as 50 µM; in assay [2] it was 85 µM. The Selectivity ratio in assay [3] amounted to 1.7.

Take `CC(C)Cn1c(=O)n(C)c(=O)c2nc[nH]c21`: the Selectivity ratio in assay [3] turned out to be 0.9.

Take `CCCn1c(=O)c2c(ncn2CCC)n(CCC)c1=O`: the Ki in assay [1] stood at 1.4 µM; in assay [2], 2.6 µM. In assay [3], the Selectivity ratio was determined as 1.9.

As for `C=CCn1cnc2c1c(=O)n(C)c(=O)n2CC(C)C`, the inhibitory constant (Ki) in assay [1] is 8.5 µM; in assay [2], 13 µM. For the same molecule, the Selectivity ratio in assay [3] turned out to be 1.5.

As to `C=CCn1cnc2c1c(=O)n(C)c(=O)n2C`, the Ki in assay [1] was found to be 10 µM; in assay [2], 33 µM. The Selectivity ratio in assay [3] stood at 3.3.

Regarding `CCCn1c(=O)c2c(ncn2C)n(CCC)c1=O`, the Ki in assay [1] amounted to 1.2 µM; in assay [2], 7 µM. For the same molecule, the Selectivity ratio in assay [3] turned out to be 5.8.

Turning to `C#CCn1cnc2c1c(=O)n(C)c(=O)n2C`, the results for the Ki in assay [1] and in assay [2] were 4.1 µM and 12 µM, respectively. In assay [3], the Selectivity ratio was 2.9.

In turn, `C=CCn1c(=O)c2nc[nH]c2n(CC=C)c1=O` registered a Ki in assay [2] of 10 µM. Also, the Selectivity ratio in assay [3] is 2.

Regarding `CCn1c(=O)c2nc[nH]c2n(CC)c1=O`, the results for the inhibition constant (Ki) in assay [1] and in assay [2] were 3 µM and 3.3 µM, respectively. Besides, the Selectivity ratio in assay [3] was 1.1.

As for `C#CCn1cnc2c1c(=O)n(C)c(=O)n2CC(C)C`, the figures for the Ki in assay [1] and in assay [2] were 2.8 µM and 3.1 µM, respectively. For the same molecule, in assay [3], the Selectivity ratio came out at 1.1.

In the case of `Cn1c(=O)c2c(ncn2CCO)n(C)c1=O` [ETOFYLLINE], the Ki in assay [1] turned out to be 135 µM; in assay [2], 105 µM. Further, the Selectivity ratio in assay [3] amounted to 0.8.

On to `CC(C)Cn1c(=O)c2nc[nH]c2n(CC(C)C)c1=O`, for which the Ki in assay [2] stood at 0.5 µM. Moreover, in assay [3], the Selectivity ratio amounted to 0.3.

As for `CCn1c(=O)c2nc[nH]c2n(C)c1=O`, the Ki in assay [1] was found to be 5 µM; in assay [2], 15 µM. Further, the Selectivity ratio in assay [3] came to 3.

Regarding `CCCn1c(=O)c2nc[nH]c2n(CCC)c1=O`, in assay [3], the Selectivity ratio was 0.3.

Regarding `CC(C)Cn1c(=O)n(C)c(=O)c2c1ncn2Cc1ccccc1`, the Ki in assay [1] was 11 µM; in assay [2] it was 9 µM. In addition, the Selectivity ratio in assay [3] came to 0.8.

In the case of `CCCn1cnc2c1c(=O)n(C)c(=O)n2CC(C)C`, the Ki was found to be 11 µM in assay [1] and 13 µM in assay [2]. In assay [3], the Selectivity ratio is 1.2.

For `CC(=O)OCCn1cnc2c1c(=O)n(C)c(=O)n2C`, the Ki in assay [1] was found to be 68 µM; in assay [2] it was 40 µM. In assay [3], the Selectivity ratio was 0.6.

Turning to `CC(C)Cn1c(=O)n(C)c(=O)c2c1ncn2C`, the inhibitory constant (Ki) in assay [1] was determined as 7 µM; in assay [2], 19 µM. In assay [3], the Selectivity ratio was found to be 2.7.

With `Cn1c(=O)c2c(ncn2Cc2ccccc2)n(C)c1=O`, the figures for the inhibition constant (Ki) in assay [1] and in assay [2] were 14 µM and 6 µM, respectively. The Selectivity ratio in assay [3] came out at 0.4.

Regarding `C=CCn1cnc2c1c(=O)n(CCC)c(=O)n2CCC`, the Ki in assay [1] came out at 0.7 µM; in assay [2] it was 1.9 µM. In addition, the Selectivity ratio in assay [3] is 2.7.

For the molecule `CCCn1cnc2c1c(=O)n(C)c(=O)n2C`, the results for the Ki in assay [1] and in assay [2] were 11 µM and 21 µM, respectively. In addition, the Selectivity ratio in assay [4] was 1.9.

On to `C#CCn1cnc2c1c(=O)n(CCC)c(=O)n2CCC`, for which the Ki in assay [1] came out at 0.4 µM; in assay [2] it was 0.6 µM. In addition, in assay [3], the Selectivity ratio came out at 1.5.

`C#CCn1c(=O)c2c(ncn2C)n(C)c1=O` showed an inhibition constant Ki in assay [1] of 6 µM. For the same molecule, the Selectivity ratio in assay [3] is 7.5.

As to `CC(C)n1c(=O)n(C)c(=O)c2[nH]cnc21`, the results for the inhibition constant Ki in assay [1] and in assay [2] were 6 µM and 12 µM, respectively. Besides, the Selectivity ratio in assay [3] turned out to be 2.
